Test results as given in ChEMBL document CHEMBL1649179, “Pharmacokinetics of LB80331 and LB80317 following oral administration of LB80380, a new antiviral agent for chronic hepatitis B (CHB), in healthy adult subjects, CHB patients, and mice” (Antimicrob Agents Chemother, 2009).

What was measured:
Homo sapiens [1] = assay: Tmax in high fat diet fed healthy human assessed as (1-((2-amino-9H-purin-9-yl)methyl)cyclopropoxy)me assessed as (1-((2-amino-9H-purin-9-yl)methyl)cyclopropoxy)me at 60 mg, po administered as single dose by LC-MS analysis; assay type: ADME, organism-based; conditions: in vivo
Method in brief: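 Healthy subjects received a single oral 60-mg dose after a high-fat breakfast or after an overnight fast. Plasma LB80331 was assayed by validated LC-MS/MS (LLOQ 5 ng/ml; intra- and interassay precision and accuracy <10%). Tmax was obtained by noncompartmental analysis.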

Homo sapiens [2] = assay: Oral clearance in chronic hepatitis B virus infected patient assessed as (1-((2-amino-9H-purin-9-yl)methyl)cyclopropoxy)me at 30 mg, po administered as single dose by LC-MS analysis; assay type: ADME, organism-based; conditions: in vivo
Method in brief: (§1)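 Oral LB80380 was given once daily for 4 weeks to CHB patients. Plasma LB80331 was quantified by validated LC-MS/MS after protein precipitation, with stable-isotope internal standard, at baseline and steady state (weeks 2–4), 0–24 h postdose. Noncompartmental CL/F was calculated as dose (adjusted for LB80380/LB80331 molecular weights) divided by AUC (AUC0-∞ single dose; AUC0-24 steady state).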

Homo sapiens [3] = assay: Cmax in high fat diet fed healthy human assessed as (1-((2-amino-9H-purin-9-yl)methyl)cyclopropoxy)me at 60 mg, po administered as single dose by LC-MS analysis; assay type: ADME, organism-based; design: dose 60 mg, route oral; conditions: in vivo
Method in brief: (§2)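 Healthy subjects given a single oral dose after an overnight fast or after a high-fat breakfast. Plasma LB80331 measured by validated LC-MS/MS (LLOQ 5 ng/ml) after protein precipitation. Cmax by noncompartmental analysis.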

Homo sapiens [4] = assay: Tmax in chronic hepatitis B virus infected patient assessed as (1-((2-amino-9H-purin-9-yl)methyl)cyclopropoxy)me at 240 mg, po qd for 4 weeks by LC-MS analysis; assay type: ADME, organism-based; conditions: in vivo, 672 h
Method in brief: (§3)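 Daily oral LB80380 was given to CHB patients over 4 weeks. Blood was drawn on day 1 and at steady state (weeks 2–4), predose and 0.5–24 h postdose. Plasma LB80331 (LLOQ 5 ng/ml) and LB80317 (LLOQ 10 ng/ml) were measured by LC-MS/MS after protein-precipitation extraction. Tmax was taken by noncompartmental analysis.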

Homo sapiens [5] = assay: Tmax in chronic hepatitis B virus infected patient assessed as (1-((2-amino-9H-purin-9-yl)methyl)cyclopropoxy)me at 30 mg, po administered as single dose by LC-MS analysis; assay type: ADME, organism-based; conditions: in vivo; method in brief: as §3
Homo sapiens [6] = assay: AUC (0 to infinity) in chronic hepatitis B virus infected patient assessed as (1-((2-amino-9H-purin-9-yl)methyl)cyclopropoxy)me at 240 mg, po administered as single dose by LC-MS analysis; assay type: ADME, organism-based, Plasma; design: dose 240 mg, route oral, time infinity; conditions: in vivo
Method in brief: (§4)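 CHB patients (HBsAg/HBeAg positive), six per dose cohort, given a first oral dose on day 1. Plasma sampled at baseline. Analysis by validated LC-MS/MS after protein precipitation with a stable-isotope internal standard; LLOQ 5 ng/ml for LB80331. Noncompartmental analysis gives Cmax and AUC0-∞.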

Homo sapiens [7] = assay: Half life in chronic hepatitis B virus infected patient assessed as (1-((2-amino-9H-purin-9-yl)methyl)cyclopropoxy)me at 240 mg, po administered as single dose by LC-MS analysis; assay type: ADME, organism-based; conditions: in vivo
Method in brief: (§5)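 CHB patients given LB80380 orally once daily for 4 weeks. Plasma was sampled on day 1 and at steady state (weeks 2–4), predose and 0.5, 1, 2, 3, 4, 6, 8 and 24 h postdose. LB80331 was measured by validated LC-MS/MS (LLOQ 5 ng/ml). Terminal-phase apparent t1/2 came from noncompartmental analysis and was flagged if extrapolated AUC exceeded 20% of AUC0-24.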

Homo sapiens [8] = assay: Cmax in chronic hepatitis B virus infected patient assessed as (1-((2-amino-9H-purin-9-yl)methyl)cyclopropoxy)me at 120 mg, po qd for 4 weeks by LC-MS analysis; assay type: ADME, organism-based; design: dose 120 mg, route oral; conditions: in vivo, 672 h
Method in brief: (§6)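 CHB patients, oral once daily for 4 weeks. Plasma sampled at steady state (weeks 2–4), predose and at 0.5, 1, 2, 3, 4, 6, 8 and 24 h postdose. LB80331 measured by validated LC-MS/MS (LLOQ 5 ng/ml) after protein precipitation with a stable-isotope internal standard. Cmax by noncompartmental analysis.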

Liver [9] = assay: AUC (0 to 36 hrs) in CD-1 mouse liver assessed as di- and triphosphates of (1-((2-amino-9H-purin-9-yl)methyl)cyclopropoxy)me at 30 mg/kg, po administered as single dose by LC-MS analysis; assay type: ADME, organism-based; design: time < 36 hr, dose 30 mg/kg, route oral; conditions: in vivo
Method in brief: (§7)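 Male CD-1 mice given a single oral dose in 100% PEG 400. Samples extracted with perchloric acid and neutralized with ammonium bicarbonate. One aliquot assayed for the free analyte; the other treated with calf intestinal phosphatase to give the total including di-/triphosphates. Analysis by LC-MS/MS.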

Homo sapiens [10] = assay: Half life in chronic hepatitis B virus infected patient assessed as (1-((2-amino-9H-purin-9-yl)methyl)cyclopropoxy)me at 120 mg, po administered as single dose by LC-MS analysis; assay type: ADME, organism-based; conditions: in vivo; method in brief: as §5
Plasma [11] = assay: AUC (0 to infinity) in CD-1 mouse plasma assessed as (1-((2-amino-9H-purin-9-yl)methyl)cyclopropoxy)me at 30 mg/kg, po administered as single dose by LC-MS analysis; assay type: ADME, organism-based; design: time infinity, dose 30 mg/kg, route oral; conditions: in vivo; method in brief: as §7
Homo sapiens [12] = assay: Cmax in chronic hepatitis B virus infected patient assessed as (1-((2-amino-9H-purin-9-yl)methyl)cyclopropoxy)me at 60 mg, po administered as single dose by LC-MS analysis; assay type: ADME, organism-based; design: dose 60 mg, route oral; conditions: in vivo; method in brief: as §4
Homo sapiens [13] = assay: Oral clearance in chronic hepatitis B virus infected patient assessed as (1-((2-amino-9H-purin-9-yl)methyl)cyclopropoxy)me at 120 mg, po administered as single dose by LC-MS analysis; assay type: ADME, organism-based; conditions: in vivo; method in brief: as §1
Plasma [14] = assay: Cmax in CD-1 mouse plasma assessed as (1-((2-amino-9H-purin-9-yl)methyl)cyclopropoxy)me at 30 mg/kg, po administered as single dose by LC-MS analysis; assay type: ADME, organism-based; design: dose 30 mg/kg, route oral; conditions: in vivo; method in brief: as §7
Homo sapiens [15] = assay: Cmax in chronic hepatitis B virus infected patient assessed as (1-((2-amino-9H-purin-9-yl)methyl)cyclopropoxy)me at 120 mg, po administered as single dose by LC-MS analysis; assay type: ADME, organism-based; design: dose 120 mg, route oral; conditions: in vivo; method in brief: as §4
Homo sapiens [16] = assay: Cmax in chronic hepatitis B virus infected patient assessed as (1-((2-amino-9H-purin-9-yl)methyl)cyclopropoxy)me at 60 mg, po qd for 4 weeks by LC-MS analysis; assay type: ADME, organism-based; design: dose 60 mg, route oral; conditions: in vivo, 672 h; method in brief: as §6
Homo sapiens [17] = assay: Tmax in chronic hepatitis B virus infected patient assessed as (1-((2-amino-9H-purin-9-yl)methyl)cyclopropoxy)me at 240 mg, po administered as single dose by LC-MS analysis; assay type: ADME, organism-based; conditions: in vivo; method in brief: as §3
Homo sapiens [18] = assay: Oral clearance in chronic hepatitis B virus infected patient assessed as (1-((2-amino-9H-purin-9-yl)methyl)cyclopropoxy)me at 240 mg, po administered as single dose by LC-MS analysis; assay type: ADME, organism-based; conditions: in vivo; method in brief: as §1
Homo sapiens [19] = assay: Cmax in fasted healthy human assessed as (1-((2-amino-9H-purin-9-yl)methyl)cyclopropoxy)me at 60 mg, po administered as single dose by LC-MS analysis; assay type: ADME, organism-based; design: dose 60 mg, route oral; conditions: in vivo; method in brief: as §2
Liver [20] = assay: Cmax in CD-1 mouse liver assessed as (1-((2-amino-9H-purin-9-yl)methyl)cyclopropoxy)me at 30 mg/kg, po administered as single dose by LC-MS analysis; assay type: ADME, organism-based; design: dose 30 mg/kg, route oral; conditions: in vivo; method in brief: as §7
Homo sapiens [21] = assay: Tmax in chronic hepatitis B virus infected patient assessed as (1-((2-amino-9H-purin-9-yl)methyl)cyclopropoxy)me at 120 mg, po administered as single dose by LC-MS analysis; assay type: ADME, organism-based; conditions: in vivo; method in brief: as §3

Nc1ncc2ncn(CC3(OCP(=O)(O)O)CC3)c2n1 [BESIFOVIR]
Tmax (Homo sapiens [1]): 4 h | CL/F (Homo sapiens [2]): 288 mL/min | Cmax (Homo sapiens [3]): 246 ng/mL | Tmax (Homo sapiens [4]): 2 h | Tmax (Homo sapiens [5]): 1.5 h | AUC (Homo sapiens [6]): 6302 ng·h/mL | t1/2 (Homo sapiens [7]): 3 h | Cmax (Homo sapiens [8]): 696 ng/mL | AUC (Liver [9]): 64 µM·h | t1/2 (Homo sapiens [10]): 3 h | AUC (Plasma [11]): 17 µM·h | Cmax (Homo sapiens [12]): 397 ng/mL | CL/F (Homo sapiens [13]): 273 mL/min | Cmax (Plasma [14]): 6 µM | Cmax (Homo sapiens [15]): 805 ng/mL | Cmax (Homo sapiens [16]): 362 ng/mL | Tmax (Homo sapiens [17]): 2 h | CL/F (Homo sapiens [18]): 363 mL/min | Cmax (Homo sapiens [19]): 286 ng/mL | Cmax (Liver [20]): 44 µM | Tmax (Homo sapiens [21]): 2 h
